Source: ChEMBL document CHEMBL1926628, “Febrifugine analogue compounds: synthesis and antimalarial evaluation” (Bioorg Med Chem, 2012)

What was measured:
Plasmodium falciparum [1] = test: Antimalarial activity against chloroquine-resistant Plasmodium falciparum VS/1 infected in human A positive erythrocytes assessed as inhibition of [G-3H]-hypoxanthine uptake after 24 hrs by liquid scintillation counting; type: functional; settings: VS/1, 24 h
Plasmodium falciparum [2] = test: Antimalarial activity against chloroquine-resistant Plasmodium falciparum TM6 infected in human A positive erythrocytes assessed as inhibition of [G-3H]-hypoxanthine uptake after 24 hrs by liquid scintillation counting; type: functional, organism-based; settings: TM6, 24 h
Plasmodium falciparum [3] = test: Antimalarial activity against chloroquine-resistant Plasmodium falciparum K1 infected in human A positive erythrocytes assessed as inhibition of [G-3H]-hypoxanthine uptake after 24 hrs by liquid scintillation counting; type: functional, organism-based; settings: K1, 24 h
Plasmodium falciparum [4] = test: Antimalarial activity against Plasmodium falciparum PH3 infected in human A positive erythrocytes assessed as inhibition of [G-3H]-hypoxanthine uptake after 24 hrs by liquid scintillation counting; type: functional, organism-based; settings: PH3, 24 h
Plasmodium falciparum [5] = test: Antimalarial activity against Plasmodium falciparum Dd2 infected in human A positive erythrocytes assessed as inhibition of [G-3H]-hypoxanthine uptake after 24 hrs by liquid scintillation counting; type: functional, organism-based; settings: Dd2, 24 h
Plasmodium falciparum [6] = test: Antimalarial activity against Plasmodium falciparum TM4 infected in human A positive erythrocytes assessed as inhibition of [G-3H]-hypoxanthine uptake after 24 hrs by liquid scintillation counting; type: functional, organism-based; settings: TM4, 24 h
Plasmodium falciparum [7] = test: Antimalarial activity against chloroquine-sensitive Plasmodium falciparum 3D7 infected in human A positive erythrocytes assessed as inhibition of [G-3H]-hypoxanthine uptake after 24 hrs by liquid scintillation counting; type: functional, organism-based; settings: 3D7, 24 h
Rattus norvegicus = organism: Rattus norvegicus; test: Ratio of compound MTD to febrifugine MTD in Sprague-Dawley rat; type: ADME, organism-based; settings: in vivo
Plasmodium berghei [8] = test: Antimalarial activity against blood stage of Plasmodium berghei NK65 infected in po dosed rat assessed as inhibition of parasite growth; type: functional
Summary of the method: (§1)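 Blood-stage Plasmodium berghei NK65 infection in rodents. Compounds were given by the route stated in each line. ED50 is the dose in mg/kg giving 50% parasite growth inhibition relative to the untreated blank control. Procedure follows earlier reports.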

[9] = Therapeutic index, ratio of MTD for Sprague-Dawley rat to MCD for blood stage of Plasmodium berghei NK65; settings: read-out: TI
Summary of the method: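 MCD (minimum clearance dose) comes from rodents infected with blood-stage P. berghei NK65, dosed orally except artesunate, which was given iv. MTD (maximum tolerated dose) comes from Sprague–Dawley rats. Both are in mg/kg. Therapeutic index is MTD divided by MCD.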

[10] = Acute toxicity in po dosed Sprague-Dawley rat assessed as maximum tolerated dose; type: organism-based; settings: in vivo
Plasmodium berghei [11] = test: Antimalarial activity against blood stage of Plasmodium berghei NK65 infected in po dosed rat assessed as minimum curative dose; type: functional
Summary of the method: (§2)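 Rodents infected with blood-stage Plasmodium berghei NK65 were dosed by the route given in each line. Read-out was the minimum clearance dose (MCD), the lowest dose clearing parasites, reported in mg/kg. Method follows earlier reports.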

Plasmodium falciparum [12] = test: Antimalarial activity against chloroquine-resistant Plasmodium falciparum FVO infected in Aotus monkey assessed as cure rate at 8 mg/kg, po qd for 3 days; type: functional
Summary of the method: (§3)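 Aotus monkeys carrying chloroquine-resistant P. falciparum FVO were dosed orally once daily for 3 days at 2, 4, 8 or 16 mg/kg/day. Dosing began the day after parasitemia reached approximately 5,000 organisms per mm³. Cure means parasitemia cleared with no recrudescence. Cure rate is animals cured over total tested.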

Plasmodium falciparum [13] = test: Antimalarial activity against chloroquine-resistant Plasmodium falciparum FVO infected in Aotus monkey assessed as cure rate at 16 mg/kg, po qd for 3 days; type: functional; summary of the method: as §3
Plasmodium falciparum [14] = test: Antimalarial activity against chloroquine-resistant Plasmodium falciparum FVO infected in Aotus monkey assessed as cure rate at 4 mg/kg, po qd for 3 days; type: functional; summary of the method: as §3
Plasmodium falciparum [15] = test: Antimalarial activity against chloroquine-resistant Plasmodium falciparum FVO infected in Aotus monkey assessed as cure rate at 2 mg/kg, po qd for 3 days; type: functional; summary of the method: as §3
Plasmodium berghei [16] = test: Antimalarial activity against blood stage of Plasmodium berghei NK65 infected in iv dosed rat assessed as inhibition of parasite growth; type: functional; summary of the method: as §1
Plasmodium berghei [17] = test: Antimalarial activity against blood stage of Plasmodium berghei NK65 infected in iv dosed rat assessed as minimum curative dose; type: functional; summary of the method: as §2

| Compound | IC50 (Plasmodium falciparum [1]) [nM] | IC50 (Plasmodium falciparum [2]) [nM] | IC50 (Plasmodium falciparum [3]) [nM] | IC50 (Plasmodium falciparum [4]) [nM] | IC50 (Plasmodium falciparum [5]) [nM] | IC50 (Plasmodium falciparum [6]) [nM] | IC50 (Plasmodium falciparum [7]) [nM] | Ratio (Rattus norvegicus) | ED50 (Plasmodium berghei [8]) [mg/kg] | selectivity ratio [9] | MTD [10] [mg/kg] | MCD (Plasmodium berghei [11]) [mg/kg] | Activity (Plasmodium falciparum [12]) [%] | Activity (Plasmodium falciparum [13]) [%] | Activity (Plasmodium falciparum [14]) [%] | Activity (Plasmodium falciparum [15]) [%] | ED50 (Plasmodium berghei [16]) [mg/kg] | MCD (Plasmodium berghei [17]) [mg/kg] |
| --- | --- | --- | --- | --- | --- | --- | --- | --- | --- | --- | --- | --- | --- | --- | --- | --- | --- | --- |
| O=C(Cn1cnc2cccc(C(F)(F)F)c2c1=O)[C@@H]1NCC[C@H]1O | 11 | 2.7 | 4.8 | 3.4 | 6.1 | 7.3 | 2.6 |  |  |  |  |  |  |  |  |  |  |  |
| O=C(Cn1cnc2cccc(C(F)(F)F)c2c1=O)[C@H]1NCC[C@H]1O | 36.5 | 25.6 | 24.2 | 21.2 | 31.8 | 51.9 | 19.6 |  |  |  |  |  |  |  |  |  |  |  |
| CCN(CC)Cc1cc(Nc2ccnc3cc(Cl)ccc23)ccc1O | 8.7 | 7.5 | 21.2 | 15.9 | 9.1 | 15.2 | 4.9 |  |  |  |  |  |  |  |  |  |  |  |
| O=C(Cn1cnc2ccncc2c1=O)[C@H]1NCC[C@@H]1O | 4.1 | 3.4 | 2.8 | 1 | 2.2 | 3 | 1.4 | > 10 | 1 | 47 | 350 | 7.5 |  |  |  |  |  |  |
| O=C(Cn1cnc2cccc(C(F)(F)F)c2c1=O)[C@H]1NCC[C@@H]1O | 11.2 | 2.5 | 4.7 | 3.2 | 6.3 | 7.4 | 2.7 | > 10 | 0.95 | 60 | 400 | 6.7 |  |  |  |  |  |  |
| O=C(Cn1cnc2cccnc2c1=O)[C@H]1NCC[C@H]1O | 28.7 | 13.2 | 19.8 | 11.4 | 21.9 | 32.7 | 16.3 |  |  |  |  |  |  |  |  |  |  |  |
| O=C(Cn1cnc2ccccc2c1=O)[C@H]1NCC[C@@H]1O | 5.6 | 3.1 | 3.9 | 1.4 | 4.5 | 7.9 | 2.8 |  | 1.7 | 10 | 100 | 9.9 |  |  |  |  |  |  |
| O=C(C[C@@H]1NCCC[C@H]1O)Cn1cnc2ccccc2c1=O [FEBRIFUGINE] | 4.2 | 3.1 | 2 |  | 2.1 | 5.4 |  |  | 2.3 | 3 | 35 | 12 |  |  |  |  |  |  |
| OC(c1cc(C(F)(F)F)nc2c(C(F)(F)F)cccc12)C1CCCCN1 (configuration not stated) [MEFLOQUINE] |  |  |  |  |  |  |  |  | 1.1 | 61 |  | 9.9 |  |  |  |  |  |  |
| O=C(Cn1cnc2cccc(F)c2c1=O)[C@H]1NCC[C@@H]1O | 5.3 | 3.9 | 5.9 | 2.5 | 8.1 | 6.2 | 5.7 | > 10 | 1.1 | 63 | 400 | 6.3 |  |  |  |  |  |  |
| O=C(Cn1cnc2cccnc2c1=O)[C@H]1NCC[C@@H]1OCc1ccccc1 | 0.13 | 0.08 | 0.24 | 0.2 | 0.17 | 0.33 | 0.21 |  | 0.19 | 147 | 250 | 1.7 | 80 | 100 | 71 | 25 |  |  |
| O=C(Cn1cnc2cccnc2c1=O)[C@H]1NCC[C@@H]1O | 3.6 | 2.1 | 3.1 | 1.1 | 2.3 | 4.1 | 1.8 | > 10 | 1.2 | 63 | 450 | 7.1 |  |  |  |  |  |  |
| CCO[C@H]1CCN[C@@H]1C(=O)Cn1cnc2cccc(F)c2c1=O | 0.25 | 0.17 | 0.24 | 0.18 | 0.26 | 0.22 | 0.21 |  | 0.31 | 132 | 250 | 1.9 | 100 | 100 | 67 | 50 |  |  |
| CC(C)O[C@H]1CCN[C@@H]1C(=O)Cn1cnc2cccc(C(F)(F)F)c2c1=O | 0.68 | 0.31 | 0.61 | 0.54 | 0.78 | 0.39 | 0.36 |  | 0.23 | 104 | 250 | 2.4 |  |  |  |  |  |  |
| C[C@H]1[C@H](OC(=O)CCC(=O)O)O[C@@H]2O[C@@]3(C)CC[C@H]4[C@H](C)CC[C@@H]1[C@@]24OO3 [ARTESUNATE] |  |  |  |  |  |  |  |  |  | 37 |  |  |  |  |  |  | 0.55 | 6.8 |
| CCN(CC)CCCC(C)Nc1ccnc2cc(Cl)ccc12 (configuration not stated) [CHLOROQUINE] |  |  |  |  |  |  |  |  | 4.5 |  |  | 40 |  |  |  |  |  |  |
| O=C(Cn1cnc2cccnc2c1=O)[C@@H]1NCC[C@H]1O | 3.7 | 2 | 3.3 | 1 | 2.4 | 4 | 1.9 |  |  |  |  |  |  |  |  |  |  |  |
